In ChEMBL document CHEMBL4266040, “Structure-Based Engineering of Irreversible Inhibitors against Histone Lysine Demethylase KDM5A” (J Med Chem, 2018):
Activity calls are given as the source filed them. No cut-off for these calls is given here.

How the values were obtained:
MCF7 [1] = assay: Inhibition of KDM5 human MCF7 cells assessed as up-regulation of STING protein expression at 1 to 5 uM after 48 hrs by Western blot analysis relative to control; type: cell-based
Outline: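 MCF7 cells treated with compound or 0.1% DMSO for 30 or 48 h; total cell lysates analysed by Western blot with specific antibodies.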

MCF7 [2] = assay: Inhibition of KDM5 human MCF7 cells assessed as up-regulation of STING mRNA expression at 1 to 5 uM after 48 hrs by RT-qPCR assay relative to control; type: cell-based
Outline: (§1)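 MCF7 cells treated with compound or DMSO for 48 h; target mRNA quantified by real-time RT-PCR; biological triplicates.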

[3] = biological target: Lysine-specific demethylase 5A (Homo sapiens, UniProt P29375); assay: Inhibition of KDM5A in human BT474 cells assessed as effect on H3K4me3 methylation levels up to 5 uM after 48 hrs by immunocytochemistry
BT-474 [4] = assay: Growth inhibition of human BT474 cells at 0.11 to 3.5 uM after 12 days by IncuCyte live cell imaging method; type: functional, cell-based
Outline: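 BT474 cells grown with compound; percent confluence tracked by IncuCyte live-cell imaging every 4 h over 300 h.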

MDA-MB-231 = assay: Cytotoxicity against human MDA-MB-231 cells assessed as cell killing at 5 to 10 uM after 24 hrs by bright-field microscopy; type: functional, cell-based
MCF7 [5] = assay: Inhibition of KDM5 human MCF7 cells assessed as up-regulation of MT1H mRNA expression at 1 to 5 uM after 48 hrs by RT-qPCR assay relative to control; type: cell-based; outline: as §1
[6] = Metabolic stability in human BT474 cell culture media assessed as parent compound remaining at 10 uM after 24 hrs by LC-MS/MS analysis; type: physicochemical; details: read-out: Stability
HEK-293T = assay: Cytotoxicity against HEK293T cells assessed as cell killing at 5 to 10 uM after 24 hrs by bright-field microscopy; type: cell-based; details: human
BT-474 [7] = assay: Cytotoxicity against human BT474 cells assessed as reduction in cell viability at >5 uM after 24 hrs by celltiter glo assay; type: functional, cell-based
Outline: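 BT474 cells treated with compound; viability read by CellTiter-Glo luminescence 24 h after treatment.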

[8] = Effective permeability of the compound at pH 7.4 by PAMPA; type: ADME; details: read-out: Peff
Outline: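 PAMPA with a lipid/dodecane artificial membrane and pH 7.4 buffer in donor and acceptor wells. Compounds diluted from 10 mM DMSO stock to 0.05 mM final, 0.5% DMSO. Donor stirred during a 30 min permeation at room temperature. Donor and acceptor concentrations read by UV. Permeability given in 10−6 cm s−1: >100 high, 10–100 moderate, <10 low.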

MCF7 [9] = assay: Cytotoxicity against human MCF7 cells assessed as cell killing at 5 to 10 uM after 24 hrs by bright-field microscopy; type: functional, cell-based
[10] = Drug uptake in human BT474 cells at 2.5 uM after 24 hrs by LC-MS/MS analysis; type: ADME, cell-based; details: bt-474, 24 h
Outline: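 Compound incubated with BT474 cells for 24 h; cells lysed and compound level in the extract determined.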

MCF7 [11] = assay: Inhibition of KDM5 human MCF7 cells assessed as up-regulation of MT1F mRNA expression at 1 to 5 uM after 48 hrs by RT-qPCR assay relative to control; type: cell-based; outline: as §1

Chain of Lysine-specific demethylase 5A (P29375 whole entry): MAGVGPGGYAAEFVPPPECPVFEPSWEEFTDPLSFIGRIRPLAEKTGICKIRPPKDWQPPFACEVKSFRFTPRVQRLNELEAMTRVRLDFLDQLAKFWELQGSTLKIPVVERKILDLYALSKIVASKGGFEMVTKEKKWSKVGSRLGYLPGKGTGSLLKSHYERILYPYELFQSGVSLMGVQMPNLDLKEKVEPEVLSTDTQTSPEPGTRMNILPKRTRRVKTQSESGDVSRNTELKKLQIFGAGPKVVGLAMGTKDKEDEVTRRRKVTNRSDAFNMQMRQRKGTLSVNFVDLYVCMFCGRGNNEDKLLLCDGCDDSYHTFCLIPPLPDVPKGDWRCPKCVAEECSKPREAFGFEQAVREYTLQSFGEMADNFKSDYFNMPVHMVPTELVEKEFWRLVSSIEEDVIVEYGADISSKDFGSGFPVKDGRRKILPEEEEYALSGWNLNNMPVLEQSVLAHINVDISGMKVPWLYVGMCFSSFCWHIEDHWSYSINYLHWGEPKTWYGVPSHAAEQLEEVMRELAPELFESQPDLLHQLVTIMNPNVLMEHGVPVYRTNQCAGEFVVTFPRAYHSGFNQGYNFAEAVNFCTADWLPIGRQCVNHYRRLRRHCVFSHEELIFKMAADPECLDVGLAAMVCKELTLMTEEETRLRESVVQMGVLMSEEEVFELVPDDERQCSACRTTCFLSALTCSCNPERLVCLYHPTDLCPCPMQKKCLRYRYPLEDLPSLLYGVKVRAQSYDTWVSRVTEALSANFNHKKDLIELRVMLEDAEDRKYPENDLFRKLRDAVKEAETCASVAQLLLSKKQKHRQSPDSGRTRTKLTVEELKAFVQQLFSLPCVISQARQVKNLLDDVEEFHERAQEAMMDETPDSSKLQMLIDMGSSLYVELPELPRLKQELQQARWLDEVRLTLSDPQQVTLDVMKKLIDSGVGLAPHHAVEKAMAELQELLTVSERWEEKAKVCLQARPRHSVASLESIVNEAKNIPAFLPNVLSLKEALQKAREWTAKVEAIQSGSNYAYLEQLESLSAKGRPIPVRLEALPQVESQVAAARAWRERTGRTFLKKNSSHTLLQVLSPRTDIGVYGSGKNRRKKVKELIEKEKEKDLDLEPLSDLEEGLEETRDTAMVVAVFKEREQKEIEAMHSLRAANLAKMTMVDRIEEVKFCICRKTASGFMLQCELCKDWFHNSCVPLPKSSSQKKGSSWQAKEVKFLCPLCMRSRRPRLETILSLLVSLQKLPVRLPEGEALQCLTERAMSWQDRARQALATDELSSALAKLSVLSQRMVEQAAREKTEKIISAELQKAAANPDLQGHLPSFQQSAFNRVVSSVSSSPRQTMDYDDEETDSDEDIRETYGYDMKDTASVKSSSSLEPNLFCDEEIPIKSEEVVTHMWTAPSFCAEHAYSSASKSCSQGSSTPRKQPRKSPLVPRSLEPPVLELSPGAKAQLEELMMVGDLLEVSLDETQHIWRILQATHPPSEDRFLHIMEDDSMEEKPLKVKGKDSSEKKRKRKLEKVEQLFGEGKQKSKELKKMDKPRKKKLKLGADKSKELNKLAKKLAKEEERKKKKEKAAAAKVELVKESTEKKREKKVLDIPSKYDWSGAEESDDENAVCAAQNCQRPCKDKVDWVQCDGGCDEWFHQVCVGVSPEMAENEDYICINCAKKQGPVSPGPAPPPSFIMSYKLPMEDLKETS

With `CC(C)OC(=O)c1ccnc2cc(C(OCCN3CCCCC3)c3cccc(NC(=O)/C=C/CN(C)C)c3)sc12` (stereo not drawn) the fold change (FC) (MCF7 [1]) was < 2, the fold change (FC) (MCF7 [2]) was < 2 and the inhibition [3] was “inactive”. For the same molecule, the “growth inhibition (GI)” value (BT-474 [4]) was “inactive”, the Activity (MDA-MB-231) was “Active” and the fold change (FC) (MCF7 [5]) was < 2. For the same molecule, the remaining at 24 h, 10 µM [6] was 80%, the Activity (HEK-293T) was “Toxic” and the Activity (BT-474 [7]) was “Active”. For the same molecule, the Papp [8] was 71.4 ×10⁻⁶ cm/s, the Activity (MCF7 [9]) was “Active” and the Drug uptake [10] was “Active”. The fold change (FC) (MCF7 [11]) was < 2.
